ChEMBL document CHEMBL4311965, “Antimicrobial activity of amphipathic α,α-disubstituted β-amino amide derivatives against ESBL - CARBA producing multi-resistant bacteria; effect of halogenation, lipophilicity and cationic character” (Eur J Med Chem, 2019)
In brackets after ≈: the same amount, converted by molar mass.

Legend:
[1] = tested on: Corynebacterium glutamicum; assay: Antibacterial activity against Corynebacterium glutamicum ATCC 13032 cultured in MHB medium assessed as no bacterial growth incubated at 20 degC for 24 hrs by microdilution susceptibility test; format: functional; settings: ATCC 13032, 24 h
Summary of the method: (§1)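 Broth microdilution per CLSI M07-A9 with modifications. Inoculum about 2.5–3 x 10⁴ cells/mL in Mueller-Hinton broth, mixed 1:1 with test derivative. DMSO stocks diluted in double-distilled water, final DMSO <1%. Incubation 24 h at 37 °C (20 °C for C. glutamicum). Growth and sterility controls included; oxytetracycline reference.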

Pseudomonas aeruginosa [2] = assay: Antibacterial activity against multidrug-resistant Pseudomonas aeruginosa 50692172 producing New Delhi metallo-beta-lactamase-1 cultured in MHB medium assessed as reduction in bacterial growth incubated for 24 hrs by microdilution susceptibility test; format: functional; settings: Pseudomonas aeruginosa, 50692172, 24 h
Summary of the method: (§2)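 Broth microdilution per CLSI M07-A9 (modified). Working solutions made from concentrated DMSO stocks kept at r.t., diluted in double-distilled water, final DMSO <1%. Inoculum 1–1.2 x 10⁶ cells/mL in Mueller-Hinton broth, mixed 1:1 with compound. 37 °C, 24 h, four parallels. Read as OD₆₀₀. Where precipitation left residual OD, the point of major OD decrease was taken as the inhibitory concentration.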

Escherichia coli [3] = assay: Antibacterial activity against multidrug-resistant Escherichia coli 50579417 producing oxcillinase-48 cultured in MHB medium assessed as reduction in bacterial growth incubated for 24 hrs by microdilution susceptibility test; format: functional; settings: Escherichia coli, 50579417, 24 h; summary of the method: as §2
Staphylococcus aureus = assay: Antibacterial activity against Staphylococcus aureus ATCC 9144 cultured in MHB medium assessed as no bacterial growth incubated at 37 degC for 24 hrs by microdilution susceptibility test; format: functional; settings: ATCC 9144, 24 h; summary of the method: as §1
Pseudomonas aeruginosa [4] = assay: Antibacterial activity against multidrug-resistant Pseudomonas aeruginosa K34-7 producing Verona integron encoded metallo beta-lactamse-2 cultured in MHB medium assessed as reduction in bacterial growth incubated for 24 hrs by microdilution susceptibility test; format: functional; settings: K34-7, 24 h; summary of the method: as §2
[5] = Selectivity index, ratio of EC50 for hemolytic activity against human RBC to MIC for antibacterial activity against Escherichia coli ATCC 25922; format: toxicity; settings: human red blood cells (RBC)
Summary of the method: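 Selectivity index is the RBC haemolysis EC50 divided by the MIC against the E. coli or S. aureus reference strain.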

Acinetobacter baumannii [6] = assay: Antibacterial activity against multidrug-resistant Acinetobacter baumannii K47-42 producing oxcillinase-23 cultured in MHB medium assessed as reduction in bacterial growth incubated for 24 hrs by microdilution susceptibility test; format: functional; settings: K47-42, 24 h; summary of the method: as §2
MRC5 = assay: Cytotoxicity against human MRC5 cells assessed as reduction in cell viability incubated for 4 hrs by CellTiter 96 Aqueous One Solution Reagent based assay; settings: MRC5, 4 h
Summary of the method: (§3)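 HepG2 and MRC-5 cells seeded at 35 000 and 15 000 cells/well respectively, then held overnight at 37 °C, 5% CO₂. Compounds in serum-free MEM Earle's applied for 4 h. MTS reagent (CellTiter 96 AQueous One) added for a further 1 h, absorbance read at 485 nm. Survival expressed relative to medium (negative) and Triton X-100 (positive) controls.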

Escherichia coli [7] = assay: Antibacterial activity against multidrug-resistant Escherichia coli 50639799 producing Verona integron encoded metallo beta-lactamse-29 cultured in MHB medium assessed as reduction in bacterial growth incubated for 24 hrs by microdilution susceptibility test; format: functional; settings: Escherichia coli, 50639799, 24 h; summary of the method: as §2
[8] = Aqueous solubility of the compound in DMSO; format: physicochemical
Acinetobacter baumannii [9] = assay: Antibacterial activity against multidrug-resistant Acinetobacter baumannii K63-58 producing oxcillinase-23 cultured in MHB medium assessed as reduction in bacterial growth incubated for 24 hrs by microdilution susceptibility test; format: functional; settings: K63-58, 24 h; summary of the method: as §2
Pseudomonas aeruginosa [10] = assay: Antibacterial activity against multidrug-resistant Pseudomonas aeruginosa 50692520 producing Verona integron encoded metallo beta-lactamse cultured in MHB medium assessed as reduction in bacterial growth incubated for 24 hrs by microdilution susceptibility test; format: functional; settings: Pseudomonas aeruginosa, 50692520, 24 h; summary of the method: as §2
Enterococcus faecium [11] = assay: Antibacterial activity against multidrug-resistant Enterococcus faecium TUH50-22 cultured in BHIB medium assessed as reduction in bacterial growth incubated for 24 hrs by microdilution susceptibility test; format: functional; settings: TUH50-22, 24 h
Summary of the method: (§4)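 Enterococci grown in Brain Heart Infusion broth, otherwise broth microdilution per CLSI M07-A9 (modified). Concentrated DMSO stocks kept at r.t. and diluted in double-distilled water, final DMSO <1%. Inoculum 1–1.2 x 10⁶ cells/mL mixed 1:1 with compound. 37 °C, 24 h, four parallels. OD₆₀₀ read-out, lowest concentration with no growth.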

Escherichia coli [12] = assay: Antibacterial activity against Escherichia coli ATCC 25922 cultured in MHB medium assessed as no bacterial growth incubated at 37 degC for 24 hrs by microdilution susceptibility test; format: functional; settings: ATCC 25922, 24 h; summary of the method: as §1
Erythrocyte = assay: Hemolytic activity against human RBC incubated for 1 hr; format: cell-based
Summary of the method: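 Heparinized human blood washed three times in warm PBS and set to 10% hct. Erythrocytes at 1% v/v final, with compound in PBS (DMSO <1%), shaken 1 h at 37 °C and then centrifuged. Supernatant absorbance read at 405 and 545 nm after PBS background subtraction. Haemolysis taken relative to 1% Triton X-100. Three independent replicates, EC50 averaged.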

Enterococcus faecium [13] = assay: Antibacterial activity against multidrug-resistant Enterococcus faecium 50758899 cultured in BHIB medium assessed as reduction in bacterial growth incubated for 24 hrs by microdilution susceptibility test; format: functional; settings: Enterococcus faecium, 50758899, 24 h; summary of the method: as §4
HepG2 = assay: Cytotoxicity against human HepG2 cells assessed as reduction in cell viability incubated for 4 hrs by CellTiter 96 Aqueous One Solution Reagent based assay; settings: HepG2, 4 h; summary of the method: as §3
[14] = Drug metabolism in Sprague-Dawley rat liver microsomes assessed as CYP450-mediated 4-[2-(aminomethyl)-3-(3,5-dibromophenyl)-2-(4,5-dihydrooxazol-3-ium-2-yl)propyl]-2,6-dibromo-phenol formation incubated up to 3 hrs in presence of NADPH regenerating system by RP-HPLC-MS analysis; format: ADME
Summary of the method: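 Substrate at 1 µL of 100 µM aqueous stock in 100 mM potassium phosphate, pH 7.4, with NADPH regenerating system. Pooled male Sprague–Dawley rat liver microsomes (20 mg/mL stock) added, then incubated at 37 °C. Sampled at 0–180 min and quenched with cold methanol containing propranolol internal standard. Analysed by RP-HPLC–HRMS in positive ESI mode. Metabolites confirmed by HCD MS2. Triplicate incubations.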

For `NCCNC(=O)C(CN)(Cc1ccc(C(F)(F)F)cc1)Cc1ccc(C(F)(F)F)cc1`, the MIC [1] was 4 µg/mL (≈ 8.94 µM), the MIC (Pseudomonas aeruginosa [2]) was > 32 µg/mL and the MIC (Escherichia coli [3]) was > 32 µg/mL. The MIC (Staphylococcus aureus) was 8 µg/mL (≈ 17.9 µM), the MIC (Pseudomonas aeruginosa [4]) was > 32 µg/mL and the selectivity ratio [5] was 18. For the same compound, the MIC (Acinetobacter baumannii [6]) was > 32 µg/mL, the EC50 (MRC5) was 16 µg/mL (≈ 35.8 µM) and the MIC (Escherichia coli [7]) was > 32 µg/mL. The solubility [8] was “Soluble”, the MIC (Acinetobacter baumannii [9]) was > 32 µg/mL and the MIC (Pseudomonas aeruginosa [10]) was > 32 µg/mL. For the same compound, the MIC (Enterococcus faecium [11]) was 8 µg/mL (≈ 17.9 µM), the MIC (Escherichia coli [12]) was 16 µg/mL (≈ 35.8 µM) and the EC50 (Erythrocyte) was 289 µg/mL (≈ 646 µM). The MIC (Enterococcus faecium [13]) was 32 µg/mL (≈ 71.5 µM).

For `NCCNCC(CN)(Cc1ccc(F)c2ccccc12)Cc1ccc(F)c2ccccc12`, the MIC [1] was 1 µg/mL (≈ 2.31 µM), the MIC (Pseudomonas aeruginosa [2]) was 16 µg/mL (≈ 36.9 µM) and the MIC (Escherichia coli [3]) was 8 µg/mL (≈ 18.5 µM). It also gave an MIC (Staphylococcus aureus) of 2 µg/mL (≈ 4.61 µM), an MIC (Pseudomonas aeruginosa [4]) of 16 µg/mL (≈ 36.9 µM) and a selectivity ratio [5] of 7. The MIC (Acinetobacter baumannii [6]) was 16 µg/mL (≈ 36.9 µM), the EC50 (MRC5) was 9 µg/mL (≈ 20.8 µM) and the MIC (Escherichia coli [7]) was 8 µg/mL (≈ 18.5 µM). The EC50 (HepG2) was 12 µg/mL (≈ 27.7 µM), the MIC (Acinetobacter baumannii [9]) was 8 µg/mL (≈ 18.5 µM) and the MIC (Pseudomonas aeruginosa [10]) was 16 µg/mL (≈ 36.9 µM). It also gave an MIC (Enterococcus faecium [11]) of 4 µg/mL (≈ 9.23 µM), an MIC (Escherichia coli [12]) of 4 µg/mL (≈ 9.23 µM) and an EC50 (Erythrocyte) of 27 µg/mL (≈ 62.3 µM). It also gave an MIC (Enterococcus faecium [13]) of 4 µg/mL (≈ 9.23 µM).

With `NCCNC(=O)C(CN)(Cc1cc(Br)cc(Br)c1)Cc1cc(Br)cc(Br)c1` the MIC [1] was 2 µg/mL (≈ 3.19 µM), the MIC (Pseudomonas aeruginosa [2]) was > 32 µg/mL and the MIC (Escherichia coli [3]) was 8 µg/mL (≈ 12.8 µM). The MIC (Staphylococcus aureus) was 2 µg/mL (≈ 3.19 µM), the MIC (Pseudomonas aeruginosa [4]) was > 32 µg/mL and the selectivity ratio [5] was 15. The MIC (Acinetobacter baumannii [6]) was 16 µg/mL (≈ 25.5 µM), the EC50 (MRC5) was 17 µg/mL (≈ 27.1 µM) and the MIC (Escherichia coli [7]) was 16 µg/mL (≈ 25.5 µM). The solubility [8] was “Soluble”, the EC50 (HepG2) was 13 µg/mL (≈ 20.7 µM) and the MIC (Acinetobacter baumannii [9]) was 32 µg/mL (≈ 51 µM). The MIC (Pseudomonas aeruginosa [10]) was > 32 µg/mL, the Drug metabolism [14] was “Metabolite_Notdetected” and the MIC (Enterococcus faecium [11]) was 8 µg/mL (≈ 12.8 µM). It also gave an MIC (Escherichia coli [12]) of 4 µg/mL (≈ 6.38 µM), an EC50 (Erythrocyte) of 58 µg/mL (≈ 92.5 µM) and an MIC (Enterococcus faecium [13]) of 8 µg/mL (≈ 12.8 µM).

In the case of `NCCNC(=O)C(CN)(Cc1ccccc1C(F)(F)F)Cc1ccccc1C(F)(F)F`, the MIC [1] is reported as 8 µg/mL (≈ 17.9 µM), the MIC (Pseudomonas aeruginosa [2]) is reported as > 32 µg/mL and the MIC (Escherichia coli [3]) is reported as > 32 µg/mL. The MIC (Staphylococcus aureus) was 32 µg/mL (≈ 71.5 µM), the MIC (Pseudomonas aeruginosa [4]) was > 32 µg/mL and the selectivity ratio [5] was 10. The MIC (Acinetobacter baumannii [6]) was > 32 µg/mL, the EC50 (MRC5) was 42 µg/mL (≈ 93.9 µM) and the MIC (Escherichia coli [7]) was > 32 µg/mL. The solubility [8] was “Soluble”, the EC50 (HepG2) was 45 µg/mL (≈ 101 µM) and the MIC (Acinetobacter baumannii [9]) was > 32 µg/mL. For the same compound, the MIC (Pseudomonas aeruginosa [10]) was > 32 µg/mL, the MIC (Enterococcus faecium [11]) was > 32 µg/mL and the MIC (Escherichia coli [12]) was 32 µg/mL (≈ 71.5 µM). The EC50 (Erythrocyte) was 312 µg/mL (≈ 697 µM) and the MIC (Enterococcus faecium [13]) was > 32 µg/mL.

For `N=C(N)NCCNC(=O)C(CNC(=N)N)(Cc1ccc(F)c2ccccc12)Cc1ccc(F)c2ccccc12`, the MIC [1] was 0.5 µg/mL (≈ 0.941 µM), the MIC (Pseudomonas aeruginosa [2]) was > 32 µg/mL and the MIC (Escherichia coli [3]) was 32 µg/mL (≈ 60.2 µM). The MIC (Staphylococcus aureus) was 2 µg/mL (≈ 3.76 µM), the MIC (Pseudomonas aeruginosa [4]) was > 32 µg/mL and the selectivity ratio [5] was 21. For the same compound, the MIC (Acinetobacter baumannii [6]) was > 32 µg/mL, the MIC (Escherichia coli [7]) was 32 µg/mL (≈ 60.2 µM) and the MIC (Acinetobacter baumannii [9]) was > 32 µg/mL. The MIC (Pseudomonas aeruginosa [10]) was > 32 µg/mL, the MIC (Enterococcus faecium [11]) was 8 µg/mL (≈ 15 µM) and the MIC (Escherichia coli [12]) was 16 µg/mL (≈ 30.1 µM). For the same compound, the EC50 (Erythrocyte) was 329 µg/mL (≈ 619 µM) and the MIC (Enterococcus faecium [13]) was 16 µg/mL (≈ 30.1 µM).

In the case of `N=C(N)NCCNC(=O)C(CNC(=N)N)(Cc1cc(Br)cc(Br)c1)Cc1cc(Br)cc(Br)c1`, the MIC [1] is reported as 0.25 µg/mL (≈ 0.352 µM), the MIC (Pseudomonas aeruginosa [2]) is reported as 8 µg/mL (≈ 11.3 µM) and the MIC (Escherichia coli [3]) is reported as 8 µg/mL (≈ 11.3 µM). It also gave an MIC (Staphylococcus aureus) of 1 µg/mL (≈ 1.41 µM), an MIC (Pseudomonas aeruginosa [4]) of 16 µg/mL (≈ 22.5 µM) and a selectivity ratio [5] of 26. The MIC (Acinetobacter baumannii [6]) was 16 µg/mL (≈ 22.5 µM), the EC50 (MRC5) was > 64 µg/mL and the MIC (Escherichia coli [7]) was 8 µg/mL (≈ 11.3 µM). For the same compound, the EC50 (HepG2) was > 64 µg/mL, the MIC (Acinetobacter baumannii [9]) was 16 µg/mL (≈ 22.5 µM) and the MIC (Pseudomonas aeruginosa [10]) was 4 µg/mL (≈ 5.63 µM). For the same compound, the MIC (Enterococcus faecium [11]) was 2 µg/mL (≈ 2.81 µM), the MIC (Escherichia coli [12]) was 8 µg/mL (≈ 11.3 µM) and the EC50 (Erythrocyte) was 206 µg/mL (≈ 290 µM). For the same compound, the MIC (Enterococcus faecium [13]) was 4 µg/mL (≈ 5.63 µM).
